Test results: ChEMBL document CHEMBL3779764, “Identification and Structure-Activity Relationships of Diarylhydrazides as Novel Potent and Selective Human Enterovirus Inhibitors” (J Med Chem, 2016)
Activity calls are given as the source filed them. No cut-off for these calls is given here.

Key:
Coxsackievirus B5 = assay: Antiviral activity against Human coxsackievirus B5 infected in african green monkey Vero cells after 24 to 36 hrs by MTS-based CPE reduction assay; type: functional, organism-based; settings: Enterovirus B
Procedure, shortened: (§1)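 Vero cells infected with the coxsackievirus B serotype in the presence of serial compound dilutions. CPE reduction read by MTS/PMS absorbance at 498 nm after 24-36 h at 37 °C. EC50 is the concentration giving 50% CPE inhibition. Mean ± standard deviation of at least three independent experiments.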

Coxsackievirus B1 = assay: Antiviral activity against Human coxsackievirus B1 infected in african green monkey Vero cells after 24 to 36 hrs by MTS-based CPE reduction assay; type: functional, organism-based; settings: Enterovirus B; procedure, shortened: as §1
[1] = Cytotoxicity against african green monkey Vero cells assessed as reduction in cell viability after 24 to 36 hrs by MTS-based CPE reduction assay; settings: chlorocebus sabaeus
Procedure, shortened: (§2)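 Noninfected Vero or RD cells exposed to serial compound dilutions under the CPE-assay conditions (37 °C, 24-36 h). Viability measured by MTS/PMS absorbance at 498 nm. CC50 is the concentration causing 50% death of noninfected cells.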

Enterovirus A71 [2] = assay: Antiviral activity against Enterovirus 71 infected in human RD cells after 24 to 36 hrs by MTS-based CPE reduction assay; type: functional, organism-based; settings: Enterovirus A, RD; read-out: EC50
Procedure, shortened: (§3)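 RD cells given serial compound dilutions with EV71. Incubated at 37 °C for 24-36 h until full CPE in the virus control. Viability read by MTS/PMS at 498 nm. EC50 is the concentration giving 50% inhibition of virus-induced CPE. At least three independent experiments.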

Coxsackievirus B2 = assay: Antiviral activity against Human coxsackievirus B2 infected in african green monkey Vero cells after 24 to 36 hrs by MTS-based CPE reduction assay; type: functional, organism-based; settings: Enterovirus B; procedure, shortened: as §1
Coxsackievirus B3 = assay: Antiviral activity against Human coxsackievirus B3 infected in african green monkey Vero cells after 24 to 36 hrs by MTS-based CPE reduction assay; type: functional, organism-based; settings: Enterovirus B; procedure, shortened: as §1
Coxsackievirus B4 = assay: Antiviral activity against Human coxsackievirus B4 infected in african green monkey Vero cells by after 24 to 36 hrs MTS-based CPE reduction assay; type: functional, organism-based; settings: Enterovirus B; procedure, shortened: as §1
[3] = Selectivity index, ratio of CC50 for human RD cells to EC50 for Enterovirus 71; type: toxicity, cell-based; settings: read-out: Ratio CC50/EC50
Procedure, shortened: (§4)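 Selectivity index is CC50/EC50, both taken from MTS-based CPE reduction assays in the same cell line (Vero or RD).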

[4] = Selectivity index, ratio of CC50 for african green monkey Vero cells to EC50 for Enterovirus 71; type: toxicity, cell-based; settings: read-out: Ratio CC50/EC50; procedure, shortened: as §4
RD [5] = assay: Cytotoxicity against human RD cells assessed as reduction in cell viability after 24 to 36 hrs by MTS-based CPE reduction assay; type: functional; procedure, shortened: as §2
Enterovirus A71 [6] = assay: Antiviral activity against Human enterovirus 71 infected in monkey African green Vero cells by MTS-based CPE reduction assay; type: functional, organism-based; settings: Enterovirus A, Vero; read-out: EC50
Procedure, shortened: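 Vero cells (5 × 10^5) seeded, then given serial compound dilutions plus 100 TCID50 EV71. Incubated at 37 °C for 24-36 h until complete CPE in the virus-infected, compound-free control. Viability read by MTS/PMS at 498 nm. EC50 is the concentration inhibiting virus-induced CPE by 50%. At least three repeats.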

Coxsackievirus B6 = assay: Antiviral activity against Human coxsackievirus B6 infected in african green monkey Vero cells after 24 to 36 hrs by MTS-based CPE reduction assay; type: functional, organism-based; settings: Enterovirus B; procedure, shortened: as §1
RD [7] = assay: Inhibition of human enterovirus 71 capsid assessed as reduction in viral replication at early stages infected in human RD cells at 0.05 ug/ml; type: cell-based; settings: Enterovirus A71
Procedure, shortened: (§5)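 Time-of-addition test in RD cells infected with EV71 at MOI 0.01. Compound was added at set times relative to infection (0.05 or 20 µg/mL).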

Enterovirus A71 [8] = assay: Antiviral activity against Human enterovirus 71 infected in human RD cells assessed as reduction in virus titer measured during single replication cycle by virus titer assay; type: functional, organism-based
Procedure, shortened: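 RD cells (5 × 10^4 per well) cultured at 37 °C, 5% CO2. Next day, treated with compound at 0.00042-33.3 µg/mL in 10% FBS, 0.5% DMSO. After 2 h, infected with EV71 at MOI 1. Supernatants serially diluted 10^-1 to 10^-8 onto fresh cells. CPE scored at 72 hpi; TCID50 calculated by Reed-Muench.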

RD [9] = assay: Cytotoxicity against human RD cells infected with human enterovirus 71 measured during a single replication cycle; type: cell-based
Enterovirus A71 [10] = assay: Induction of stabilization of Human enterovirus 71 capsid protein assessed as increase in temperature for achieving equal staining of viral genome at 5 ug/ml by SYBR green fluorescent assay
Procedure, shortened: (§6)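 SYBR green I and II added at 3× with RNase inhibitor at 1 U/µL. Mixture heated 37–70 °C in 1 °C steps, 2 min each, then cooled to 36 °C for 2 min while fluorescence was read.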

Enterovirus A71 [11] = assay: Induction of stabilization of Human enterovirus 71 capsid protein assessed as increase in temperature for achieving equal staining of viral genome at 50 ug/ml by SYBR green fluorescent assay; procedure, shortened: as §6
RD [12] = assay: Inhibition of human enterovirus 71 capsid assessed as reduction in viral replication at early stages infected in human RD cells at 20 ug/ml; type: cell-based; settings: Enterovirus A71; procedure, shortened: as §5
Enterovirus A71 [13] = assay: Antiviral activity against Human enterovirus 71 infected in human RD cells after 24 to 36 hrs; type: functional, organism-based; settings: Enterovirus A; procedure, shortened: as §3

EC50 (Enterovirus A71 [13]) [nM]	SMILES	EC50 (Coxsackievirus B5) [nM]	EC50 (Coxsackievirus B1) [nM]	CC50 [1] [nM]	EC50 (Enterovirus A71 [2]) [nM]	EC50 (Coxsackievirus B2) [nM]	EC50 (Coxsackievirus B3) [nM]	EC50 (Coxsackievirus B4) [nM]	selectivity ratio [3]	selectivity ratio [4]	CC50 (RD [5]) [nM]	EC50 (Enterovirus A71 [6]) [nM]	EC50 (Coxsackievirus B6) [nM]	inhibition (RD [7])	Activity (Enterovirus A71 [8])	Activity (RD [9])	Activity (Enterovirus A71 [10])	Activity (Enterovirus A71 [11])	inhibition (RD [12])
–	CC(C)S(=O)(=O)n1c(N)nc2ccc(/C(=N/O)c3ccccc3)cc21 [ENVIROXIME]	120	750	> 223000	240	150	2480	> 186000	> 950	> 1490	> 223000	150	100	–	–	–	–	–	–
–	CN(C)c1ccc(C(=O)NNc2c(Cl)cccc2Cl)cc1	2270	1.3	> 247000	30	0.9	950	2570	> 8230	> 12300	> 247000	20	940	Active	Active	Non-toxic	Active	–	–
–	Cc1cc(CCCCCCCOc2ccc(C3=NCCO3)cc2)on1 [DISOXARIL]	–	–	148000	15300	–	–	–	10.9	7.6	167000	19500	–	–	–	–	–	Active	Active
1420	O=C(c1cccs1)N(Cc1ccc(Br)cc1)c1ccc(F)cc1	–	–	–	–	–	–	–	–	–	–	–	–	–	–	–	–	–	–
–	CN(C)c1ccc(C(=O)NNc2c(Br)cccc2Br)cc1	60	5	> 194000	70	0.5	30	340	> 2930	> 6460	> 194000	30	20	–	–	–	–	–	–
–	CC(C)(C)c1ccc(C(=O)NNc2c(Br)cccc2Br)cc1	980	2610	> 188000	290	1570	870	6520	> 641	> 2350	> 188000	80	920	–	–	–	–	–	–
